# Source: ChEMBL document CHEMBL1125445, “Bis(maltolato)oxovanadium(IV) is a potent insulin mimic” (J Med Chem, 1992)
# Tests used:
# Assay type in all cases: functional, organism-based
# [1] = organism: Rattus norvegicus; assay: Decrease in plasma triglyceride (mM) in male Wistar rats diabetic treated (DT) group (number of rats = 12) which received compound dissolved in tap water
# How it was run: (§1)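 Wistar males, with STZ diabetes from 60 mg/kg i.v. in saline or saline-injected controls. Treated groups got the compound ad libitum in drinking water (1.58 mM) and untreated groups got tap water. Plasma was taken after 4 weeks by centrifuging blood at 20000g for 10 min at 4 °C and kept at -70 °C until assay. Reported as mean ± SEM, with ANOVA then Newman-Keuls.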
# [2] = organism: Rattus norvegicus; assay: Decrease in fluid (mL/rat/day)-intake in male Wistar rats diabetic treated (DT) group (number of rats = 12) which received compound dissolved in tap water
# How it was run: (§2)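 Male Wistar rats; diabetes induced by a single tail-vein injection of streptozocin, 60 mg/kg in 0.9% NaCl, and non-diabetic rats got saline. Treated groups drank the compound in tap water (1.58 mM), and untreated groups drank tap water. Food and fluid intake per 24 h per cage was divided by rats per cage. Values at week 4, mean ± SEM, ANOVA/Newman-Keuls.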
# [3] = tested on: Rattus norvegicus; assay: Decrease in fluid (mL/rat/day)-intake-in male Wistar rats diabetic (D) group (number of rats = 11) where the diabetic state was induced by intravenous administration of streptozocin (STZ) at 60 mg/kg; set-up: dose 60 mg/kg; how it was run: as §2
# [4] = organism: Rattus norvegicus; assay: Decrease in food intake of male Wistar rats control treated (CT) group (number of rats = 11) which received compound dissolved in tap water; how it was run: as §2
# [5] = organism: Rattus norvegicus; assay: Decrease in plasma glucose (mM) in male Wistar rats diabetic treated (DT) group (number of rats = 12) which received compound dissolved in tap water; how it was run: as §1
# [6] = organism: Rattus norvegicus; assay: Decrease in plasma triglyceride (mM) of male Wistar rats control treated (CT) group (number of rats = 11) which received compound dissolved in tap water; how it was run: as §1
# [7] = organism: Rattus norvegicus; assay: Decrease in weight of male Wistar rats control treated (CT) group (number of rats = 11) which received compound dissolved in tap water
# How it was run: (§3)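 Male Wistar rats housed 2–3 per cage on a 12 h light/dark cycle with free food and water. Diabetes was induced by i.v. streptozocin, 60 mg/kg in 0.9% NaCl, and controls got saline. Treated groups drank the compound at 1.58 mM in tap water. Body weight was recorded daily and reported at week 4 as mean ± SEM, with ANOVA/Newman-Keuls.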
# [8] = organism: Rattus norvegicus; assay: Decrease food (g/rat/day) intake in male Wistar rats diabetic treated (DT) group (number of rats = 12) which received compound dissolved in tap water; how it was run: as §2
# [9] = tested on: Rattus norvegicus; assay: Decrease in food (g/rat/day)in take in male Wistar rats diabetic (D) group (number of rats = 11) where the diabetic state was induced by intravenous administration of streptozocin (STZ) at 60 mg/kg; set-up: dose 60 mg/kg; how it was run: as §2
# [10] = organism: Rattus norvegicus; assay: Decrease weight(g) in male Wistar rats diabetic treated (DT) group (number of rats = 12) which received compound dissolved in tap water; how it was run: as §3
# [11] = organism: Rattus norvegicus; assay: Decrease in plasma cholesterol (mM) of male Wistar rats control treated (CT) group (number of rats = 11) which received compound dissolved in tap water; how it was run: as §1
# [12] = organism: Rattus norvegicus; assay: Decrease in plasma glucose (mM) of male Wistar rats control treated (CT) group (number of rats = 11) which received compound dissolved in tap water; how it was run: as §1
# [13] = organism: Rattus norvegicus; assay: Decrease in weight of Male Wistar ratsrecieved an equivalent volume of isotonic saline (C control group); how it was run: as §3
# [14] = tested on: Rattus norvegicus; assay: Decrease in weight(g)in male Wistar rats diabetic (D) group (number of rats = 11) where the diabetic state was induced by intravenous administration of streptozocin (STZ) at 60 mg/kg; set-up: dose 60 mg/kg; how it was run: as §3
# [15] = organism: Rattus norvegicus; assay: Decrease in plasma glucose (mM) of Male Wistar ratsrecieved an equivalent volume of isotonic saline (C control group); how it was run: as §1
# [16] = organism: Rattus norvegicus; assay: Decrease in plasma cholesterol (mM) of Male Wistar ratsrecieved an equivalent volume of isotonic saline (C control group); how it was run: as §1
# [17] = tested on: Rattus norvegicus; assay: Decrease in plasma triglyceride (mM)in male Wistar rats diabetic (D) group (number of rats = 11) where the diabetic state was induced by intravenous administration of streptozocin (STZ) at 60 mg/kg; set-up: dose 60 mg/kg; how it was run: as §1
# [18] = tested on: Rattus norvegicus; assay: Decrease in plasma glucose (mM)in male Wistar rats diabetic (D) group (number of rats = 11) where the diabetic state was induced by intravenous administration of streptozocin (STZ) at 60 mg/kg; set-up: dose 60 mg/kg; how it was run: as §1
# [19] = tested on: Rattus norvegicus; assay: Decrease in plasma cholesterol (mM)in male Wistar rats diabetic (D) group (number of rats = 11) where the diabetic state was induced by intravenous administration of streptozocin (STZ) at 60 mg/kg; set-up: dose 60 mg/kg; how it was run: as §1
# [20] = organism: Rattus norvegicus; assay: Decrease in fluid intake of male Wistar rats control treated (CT) group (number of rats = 11) which received compound dissolved in tap water; how it was run: as §2
# [21] = organism: Rattus norvegicus; assay: Decrease in plasma cholesterol (mM) in male Wistar rats diabetic treated (DT) group (number of rats = 12) which received compound dissolved in tap water; how it was run: as §1
# [22] = organism: Rattus norvegicus; assay: Decrease in plasma insulin (microUnits/mL) of male Wistar rats control treated (CT) group (number of rats = 11) which received compound dissolved in tap water; how it was run: as §1
# [23] = organism: Rattus norvegicus; assay: Decrease in plasma triglyceride (mM) of Male Wistar ratsrecieved an equivalent volume of isotonic saline (C control group); how it was run: as §1
# [24] = organism: Rattus norvegicus; assay: Decrease in fluid intake of Male Wistar ratsrecieved an equivalent volume of isotonic saline (C control group); how it was run: as §2
# [25] = organism: Rattus norvegicus; assay: Decrease in plasma insulin (microUnits/mL) in male Wistar rats diabetic treated (DT) group (number of rats = 12) which received compound dissolved in tap water; how it was run: as §1
# [26] = organism: Rattus norvegicus; assay: Decrease in food intake of Male Wistar ratsrecieved an equivalent volume of isotonic saline (C control group); how it was run: as §2
# [27] = tested on: Rattus norvegicus; assay: Decrease in plasma insulin (microUnits/mL) in male Wistar rats diabetic (D) group (number of rats = 11) where the diabetic state was induced by intravenous administration of streptozocin (STZ) at 60 mg/kg; set-up: dose 60 mg/kg; how it was run: as §1
# [28] = organism: Rattus norvegicus; assay: Decrease in plasma insulin (microUnits/mL) of Male Wistar ratsrecieved an equivalent volume of isotonic saline (C control group); how it was run: as §1
substance,measurement,setting,value
BIS(MALTOLATO)OXOVANADIUM(IV),Plasma triglyceride,[1],1.9 mM
same,Fluid (ml rat-1 day-1),[2],52
same,Fluid (ml rat-1 day-1),[3],264
same,Food (g rat-1 day-1),[4],28.8
same,Plasma glucose,[5],7 mM
same,Plasma triglyceride,[6],2.1 mM
same,WEIGHT,[7],391 g
same,Food (g rat-1 day-1),[8],37.9
same,Food (g rat-1 day-1),[9],63.5
same,WEIGHT,[10],311 g
same,Plasma cholesterol,[11],1.7 mM
same,Plasma glucose,[12],4.1 mM
same,WEIGHT,[13],404 g
same,WEIGHT,[14],349 g
same,Plasma glucose,[15],4 mM
same,Plasma cholesterol,[16],1.4 mM
same,Plasma triglyceride,[17],2.7 mM
same,Plasma glucose,[18],13.9 mM
same,Plasma cholesterol,[19],2.4 mM
same,Fluid (ml rat-1 day-1),[20],43
same,Plasma cholesterol,[21],1.6 mM
same,Plasma insulin,[22],21.6 uUnits ml-1
same,Plasma triglyceride,[23],1.8 mM
same,Fluid (ml rat-1 day-1),[24],59
same,Plasma insulin,[25],21.9 uUnits ml-1
same,Food (g rat-1 day-1),[26],28.3
same,Plasma insulin,[27],22 uUnits ml-1
same,Plasma insulin,[28],35.6 uUnits ml-1
